The text below walks through data of ChEMBL document CHEMBL4359878, “Discovery of 4-piperazinyl-2-aminopyrimidine derivatives as dual inhibitors of JAK2 and FLT3” (Eur J Med Chem, 2019).

The IC50 is the concentration needed to halve the response being measured. Usually inhibition stands for how much of the control response was suppressed. A high value points to strong suppression.

Assay [1] concerns HEL. Kind of assay: Induction of apoptosis in human HEL cells assessed as viable cells at 1 uM after 72 hrs by FITC-annexin V/propidium iodide-double staining based flow cytometry (reference value: 93.77%). Format: functional. Conditions: read-out: Activity. Background: A flow cytometer gives signals particle by particle.
The subject of assay [2] is HEL. Kind of assay: Induction of apoptosis in human HEL cells assessed as necrotic cells at 3 uM after 72 hrs by FITC-annexin V/propidium iodide-double staining based flow cytometry (reference value: 2.40%). Format: functional.
Assay [3] relates to HEL. The assay can be described thus: Induction of apoptosis in human HEL cells assessed as early apoptotic cells at 3 uM after 72 hrs by FITC-annexin V/propidium iodide-double staining based flow cytometry (reference value: 2.23%). Format: functional.
In assay [4] the test system is HEL. The assay can be described thus: Induction of cell cycle arrest in human HEL cells assessed as accumulation at G1 phase at 1 uM after 72 hrs by propidium iodide-staining based flow cytometry (reference value: 43.12%). Format: functional. The procedure, abridged:
(§1)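 Subconfluent HEL cells were treated for 72 h at 0.33, 1.0, 3.0 or 9.0 μM, with untreated cells as control. Cultures were pulsed with 10 μM BrdU for 30 min at 37 °C before harvest, then PBS-washed, fixed in 70% ethanol and denatured in 2 M HCl. After neutralization, cells were stained with fluorescein anti-BrdU antibody and propidium iodide. DNA content was measured by flow cytometry with 488 nm excitation.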

Assay [5] relates to HEL. Kind of assay: Induction of cell cycle arrest in human HEL cells assessed as accumulation at G2 phase at 0.33 uM after 72 hrs by propidium iodide-staining based flow cytometry (reference value: 15.10%). Format: functional. The procedure, abridged: as §1
Assay [6] has as its system HEL. Kind of assay: Induction of cell cycle arrest in human HEL cells assessed as accumulation at G2 phase at 9 uM after 72 hrs by propidium iodide-staining based flow cytometry (reference value: 15.10%). Format: functional. The procedure, abridged: as §1
In assay [7] the test system is HEL. Kind of assay: Induction of apoptosis in human HEL cells assessed as early apoptotic cells at 1 uM after 72 hrs by FITC-annexin V/propidium iodide-double staining based flow cytometry (reference value: 2.23%). Format: functional.
The test system of assay [8] is HEL. The assay can be described thus: Induction of apoptosis in human HEL cells assessed as early apoptotic cells at 9 uM after 72 hrs by FITC-annexin V/propidium iodide-double staining based flow cytometry (reference value: 2.23%). Format: functional.
The subject of assay [9] is HEL. Kind of assay: Induction of cell cycle arrest in human HEL cells assessed as accumulation at S phase at 0.33 uM after 72 hrs by propidium iodide-staining based flow cytometry (reference value: 41.47%). Format: functional. In short, it runs like this:
as §1

Assay [10] deals with T1, Receptor-type tyrosine-protein kinase FLT3 (Homo sapiens, UniProt P36888).
T1 sequence (P36888 whole entry): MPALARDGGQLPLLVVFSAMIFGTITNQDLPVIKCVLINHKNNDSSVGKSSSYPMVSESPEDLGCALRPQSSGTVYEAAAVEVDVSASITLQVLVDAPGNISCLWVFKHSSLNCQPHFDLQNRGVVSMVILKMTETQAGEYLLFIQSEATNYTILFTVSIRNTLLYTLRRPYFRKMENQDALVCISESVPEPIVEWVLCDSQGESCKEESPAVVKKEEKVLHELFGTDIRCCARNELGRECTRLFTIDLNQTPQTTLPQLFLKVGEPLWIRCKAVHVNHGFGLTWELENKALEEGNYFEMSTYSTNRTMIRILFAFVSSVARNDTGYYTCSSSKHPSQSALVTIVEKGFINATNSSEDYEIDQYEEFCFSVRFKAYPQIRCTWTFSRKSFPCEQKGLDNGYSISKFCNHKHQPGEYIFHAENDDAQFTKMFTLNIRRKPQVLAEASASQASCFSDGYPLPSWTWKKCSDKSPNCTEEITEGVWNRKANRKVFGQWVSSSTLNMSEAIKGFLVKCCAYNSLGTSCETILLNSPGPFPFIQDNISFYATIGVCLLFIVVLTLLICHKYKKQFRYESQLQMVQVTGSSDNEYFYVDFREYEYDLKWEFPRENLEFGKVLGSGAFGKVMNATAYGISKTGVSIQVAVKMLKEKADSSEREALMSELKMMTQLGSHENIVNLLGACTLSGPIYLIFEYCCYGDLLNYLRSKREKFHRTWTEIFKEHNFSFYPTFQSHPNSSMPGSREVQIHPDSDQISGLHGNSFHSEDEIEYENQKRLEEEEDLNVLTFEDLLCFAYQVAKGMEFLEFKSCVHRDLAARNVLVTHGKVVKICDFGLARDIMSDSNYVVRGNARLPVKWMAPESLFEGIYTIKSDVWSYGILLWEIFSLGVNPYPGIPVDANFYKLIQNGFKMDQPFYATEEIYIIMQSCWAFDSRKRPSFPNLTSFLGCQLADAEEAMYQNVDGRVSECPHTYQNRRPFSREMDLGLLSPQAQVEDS
Kind of assay: Inhibition of N-terminal GST-tagged human FLT3 cytoplasmic domain (564 to 993 residues) expressed in baculovirus expression system musing FAM-labeled peptide as substrate preincubated for 10 mins followed by substrate addition measured after 1 hr in presence of ATP by mobility shift assay. The procedure, abridged: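 Caliper mobility-shift assay with recombinant kinase in 50 mM HEPES pH 7.5, 0.0015% Brij-35. Compound was diluted from DMSO and preincubated with enzyme for 10 min at room temperature. FAM-labeled peptide plus ATP was then added and the reaction run for 1 h at 28 °C. It was stopped with an EDTA (50 mM) buffer. Conversion gave percent inhibition relative to max/min controls, and IC50 came from a four-parameter Hill fit. Duplicate wells were used.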

For assay [11], the target named is Receptor-type tyrosine-protein kinase FLT3 (Homo sapiens) (UniProt P36888). Conditions: at 100 nM.

Turning to `CC(=O)c1ccc(NC(=O)N2CCN(c3ccnc(Nc4ccc(N5CCOCC5)cc4)n3)CC2)cc1`, in assay [1], the viability at 1 µM is 47.9%. Besides, the Activity in [2] was 7%; in assay [3], 31.87%; in assay [4] it was 61.44%; in [5], 7.31%; in [6], 2.07%; in assay [7] it was 16.97%. The Activity in [8] amounted to 35.53%; in assay [9], 38.62%. Besides, the concentration for half-maximal inhibition (IC50) in assay [10] is 30 nM. In assay [11], this compound gave an inhibition of 80.7%.
